Measured values reported in ChEMBL document CHEMBL5038580 (J Med Chem, 2022).
Residues, ends and D or L forms follow the SMILES beside them.

Experiments:
SARS-CoV-2 [1] = test: Antiviral activity against SARS-CoV-2 assessed as inhibition of viral infection in 293T/ACE2 cells preincubated for 30 min followed by cells addition for 12 hrs and complete medium replacement and measured after 48 hrs by luciferase assay; type: functional, organism-based; conditions: Severe acute respiratory syndrome coronavirus 2, 293T/ACE2
Method in brief: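 ACE2-293T cells (10^4/well) were plated 12 h before infection. Pseudovirus was mixed with peptides serially diluted in FBS-free DMEM for 30 min at 37 °C and added to the cells. After 12 h the medium was replaced with complete medium and cells were incubated 48 h more. Luciferase activity was read.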

SARS-CoV-2 [2] = test: Antiviral activity against SARS-CoV-2 assessed as inhibition of viral infection in Caco-2 cells preincubated for 30 min followed by cells addition for 12 hrs and complete medium replacement and measured after 48 hrs by luciferase assay; type: functional, organism-based; conditions: Severe acute respiratory syndrome coronavirus 2, Caco-2

## CC[C@H](C)[C@H](NC(C)=O)C(=O)N[C@@H](CCC(=O)O)C(=O)N[C@@H](CCC(=O)O)C(=O)N[C@H](C(=O)N[C@H](C(=O)N[C@@H](CCCCN)C(=O)N[C@@H](CCCCN)C(=O)N[C@H](C(=O)N[C@@H](Cc1c[nH]cn1)C(=O)N[C@@H](Cc1c[nH]cn1)C(=O)N[C@H](C(=O)N[C@@H](CCC(=O)O)C(=O)N[C@@H](CCCNC(=N)N)C(=O)N[C@@H](C)C(=O)N[C@H](C(=O)N[C@@H](CCC(=O)O)C(=O)N[C@@H](C)C(=O)N[C@@H](CCC(N)=O)C(=O)N[C@@H](CCC(N)=O)C(=O)N[C@@H](CCCCN)C(=O)N[C@@H](CC(C)C)C(=O)N[C@@H](CC(C)C)C(=O)N[C@@H](CCC(N)=O)C(=O)N[C@@H](CC(C)C)C(=O)N[C@H](C(=O)N[C@H](C(=O)N[C@@H](Cc1c[nH]c2ccccc12)C(=O)NCC(=O)N[C@H](C(=O)N[C@@H](CCCCN)C(=O)N[C@@H](CCC(N)=O)C(=O)N[C@@H](CC(C)C)C(=O)N[C@@H](CCC(N)=O)C(=O)N[C@@H](C)C(=O)N[C@@H](CCCNC(=N)N)C(=O)N[C@H](C(=O)N[C@@H](CC(C)C)C(N)=O)[C@@H](C)CC)[C@@H](C)CC)C(C)C)[C@@H](C)O)[C@@H](C)CC)[C@@H](C)CC)[C@@H](C)CC)C(C)C)[C@@H](C)CC (Ac-IEEIVKKIHHIERAIEAQQKLLQLTVWGIKQLQARIL-NH2)
SARS-CoV-2 [1]
  IC50: > 20 µM
SARS-CoV-2 [2]
  IC50: > 20 µM
